From PubChem
Rows were chosen to be rich in hits. Some 3.6% of all compounds tested hit in one or more screens of this group.
HSF1 activator: HSF-1 activators, primary screen, NIH3T3-HGL cells, MG132 stress, luminescence, single point; AID 504408, 2011; actives 1.7% (n = 300,000); NIH3T3-HGL HSF-1 luciferase reporter, 8 h; 100% = twice DMSO control signal; activation, % at 9 µM;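 active = mean replicate activation of at least 50% with a set share of replicates each reaching 50%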;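 note: 0% = median of the neutral control wells and 100% = twice that signal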
SR-BI DiI-HDL act: activators of SR-BI mediated DiI-HDL uptake, primary screen, ldlA[mSR-BI] CHO cells, DiI fluorescence; 3 h; 100 = double the neutral-control signal; activation, % at 12.5 µM; AID 504775, 2011; actives 0.096% (n = 320,000);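 active = mean replicate activation of at least 60% and every replicate at or above 60%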;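 note: 0% = median plate neutral-control signal and 100% = twice that signal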
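Material: SR-BI-overexpressing, LDLR-lacking CHO cells | Dosing: Single compound concentration, delivered by pin transfer | Probe or stimulus: Labelled HDL, 10 µg/mL | Signal: Bottom-read cell fluorescence after medium removal, ex 550/em 595 nm | Schedule: 3 h, 37 °C | Evaluation: HDL uptake via cellular fluorescence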
SR-BI DiI inh: inhibitors of SR-BI mediated HDL lipid uptake, primary screen, ldlA[mSR-BI] cells, fluorescence, single point; actives 0.96% (n = 320,000); ldlA[mSR-BI] CHO cells, DiI-HDL uptake fluorescence, 3 h; AID 488896, 2010; inhibition, % at 12.5 µM; Scavenger receptor class B member 1 (Mus musculus), Q61009;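 active = mean replicate inhibition of at least 70% and a set share of replicates each scoring 70 or more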;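 note: 0% = median of neutral control wells and 100% = median of positive control wells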
Target sequence (Q61009 whole entry, looked up): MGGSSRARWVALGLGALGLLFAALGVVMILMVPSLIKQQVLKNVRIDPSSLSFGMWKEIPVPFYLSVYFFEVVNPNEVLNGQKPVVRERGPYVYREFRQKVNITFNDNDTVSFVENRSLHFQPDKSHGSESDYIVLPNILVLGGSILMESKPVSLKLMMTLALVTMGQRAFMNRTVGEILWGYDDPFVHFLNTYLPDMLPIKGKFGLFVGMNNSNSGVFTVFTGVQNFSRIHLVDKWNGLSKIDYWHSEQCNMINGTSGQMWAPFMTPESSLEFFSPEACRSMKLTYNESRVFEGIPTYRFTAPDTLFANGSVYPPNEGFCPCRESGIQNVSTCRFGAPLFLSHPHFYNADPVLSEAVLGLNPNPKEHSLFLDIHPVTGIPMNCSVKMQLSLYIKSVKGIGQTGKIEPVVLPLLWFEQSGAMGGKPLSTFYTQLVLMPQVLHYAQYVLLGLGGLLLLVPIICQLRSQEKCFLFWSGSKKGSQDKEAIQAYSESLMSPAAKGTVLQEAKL
MITF TRPM1 HTS: activators of MITF-driven TRPM1 promoter reporter, primary screen, cell-based, SK-MEL-5, luciferase, single point; SK-MEL-5 TRPM1-promoter luciferase, 24 h; % of positive control, neutral wells = 0; activation, % at 12.5 µM; actives 0.75% (n = 300,000);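 active = mean activation of at least 80% with every replicate also reaching 80%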;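 note: 0% = neutral control wells and 100% = parthenolide positive control wells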
Wnt act: Wnt/beta-catenin pathway activators, primary screen, cell-based, plate reader, single point; Wnt/beta-catenin reporter cell assay, activator; activation, % at 9.35 µM; actives 1.2% (n = 300,000); AID 743398, 2014; in the data active = activation above about 30%, passing the limit was not always enough;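 note: 0% = neutral control wells and 100% = positive control wells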
Active calls of the source: *; ? = inconclusive; · = no result given.

SMILES	HSF1 activator	SR-BI DiI-HDL act	SR-BI DiI inh	MITF TRPM1 HTS	Wnt act
Cc1ccccc1NC(=S)C1=C(O)c2sccc2N(C)S1(=O)=O	58*	-7	7	4	2
CCOC(=O)C(=O)N(C)c1c(CC)nc2c(OCc3cccc(OC)c3)cccn12	·	·	·	·	0
COc1cc(/C=N/Nc2nc3ccccc3[nH]2)cc(OC)c1O	149*	-16	16	-10	·
CC(=O)Nc1cccc(NC(=O)c2ccc(C)c([N+](=O)[O-])c2)c1	13	-34	34	28	58*
COC(=O)c1sc(C(F)(F)F)c(-c2ccccc2)c1S(=O)(=O)N1CCOCC1	·	7	-7	·	-5
C[C@H](NC(=O)c1ccccc1)C(=O)OCC(=O)Nc1ccc(Cl)cn1	·	·	·	·	0
Cc1nc(-c2ccc(NC(=O)c3ccco3)cc2)cs1	-50	-15	15	-70	-9
O=C(Nc1ccc2c(c1)OCCO2)c1ccc(Cl)cc1Cl	?	-10	10	24	11
CN(CC(=O)Nc1cccc(F)c1)C(=O)CCNC(=O)c1ccc(Br)cc1	-1	17	-17	13	5
CCc1ccc(C2=NN(C(C)=O)C(c3ccco3)C2)cc1 (stereo not given)	74*	-40	40	78	12
O=C(COC(=O)CNC(=O)c1ccccc1)NC12CC3CC(CC(C3)C1)C2	·	·	·	·	0
COc1cccc(C2c3c(oc4ccccc4c3=O)C(=O)N2Cc2ccco2)c1 (stereo not given)	59*	·	·	-7	0
O=C(/C=C/c1c(F)cccc1Cl)Nc1ccncc1	69*	-2	2	36	·
Cc1ccc(NC(=O)COC(=O)CCc2c[nH]c3ccccc23)cc1	·	·	·	·	-2
Cc1occc1C(=O)N/N=C/C1=C(N2CCOCC2)C(=C\c2ccc(Cl)cc2Cl)/CC1	41	-77	77*	-4	-2
COc1ccc(NC(=O)c2ccccn2)cc1	4	3	-3	-3	·
CC(NC(=O)c1cc(-c2ccccc2)nc2ccccc12)C1CCCO1 (stereo not given)	52*	·	·	·	·
COc1cc2ccccc2cc1C(=O)NNC(=O)c1ccccc1O	2	-129	129*	-12	1
O=C(CN(CC1CCCO1)S(=O)(=O)c1ccc(S(=O)(=O)NC2CC2)cc1)Nc1ccccc1 (stereo not given)	115*	0	0	-4	·
NC(=O)C1CC(=O)N(c2ccc(OCc3ccc(Cl)c(Cl)c3)cc2)C1 (stereo not given)	·	·	·	·	54*
CCCC/C=C1\CCc2c([nH]c3ccccc23)C1=O	49	·	·	65	4
Cc1nn(C)cc1/C=N\NC(=O)c1ccc2c(c1)c(C)c(C)n2Cc1ccccc1	128*	-31	31	13	-2
COc1ccc(OC)c(S(=O)(=O)CC(=O)c2cc3ccccc3oc2=O)c1	·	·	·	·	-1
Cc1cc(C(=O)NCCc2ccccc2)ccc1[N+](=O)[O-]	22	-12	12	92*	17
CCOC(=O)c1ccc2nc(NC(=O)c3ccco3)sc2c1	69*	-38	38	27	74*
SMILES	HSF1 activator	SR-BI DiI-HDL act	SR-BI DiI inh	MITF TRPM1 HTS	Wnt act
C[C@@H]1COc2cccc(N3CCSCC3)c2S(=O)(=O)N1	·	·	·	·	-1
Cc1ccc(C(=O)Nc2sc3c(c2C(=O)NCc2ccco2)CCCC3)cc1	-17	-67	67	32	-4
S=c1[nH]nc(-c2ccccc2)n1CC1CCCO1 (stereo not given)	6	9	-9	-7	·
Cc1oc(-c2ccccc2F)nc1CS(=O)CC(=O)NC1CCCC1 (stereo not given)	-6	-85	85*	-9	3
Fc1ccccc1-c1cc2ccccc2cn1	·	22	-22	55	36*
CCc1ccc(C(=O)NC2CCCCC2)s1	54*	17	-17	96*	·
COc1ccc(COc2cc(-c3cccc(OC)c3)nc3ccc(NC(=O)c4ccc(Cl)cc4)cc23)cc1	-12	-73	73*	-6	-14
CC(=O)NC(=S)Nc1ccc(NC(=O)COc2ccc(Cl)cc2)cc1	64*	-23	23	·	·
O=Cc1c(-c2ccc(Cl)cc2)oc2ccc(O)cc12	-57	·	·	·	84*
CC(=O)Cn1cnc2c(cnn2-c2ccc(C)c(C)c2)c1=O	59*	-14	14	?	22
COc1ccc(N2C(=O)c3ccccc3NC(=O)C2C(=O)NCC(C)C)cc1 (stereo not given)	·	·	·	·	-2
COc1ccc2sc(-c3ccccc3OC)c(-c3ccc(OC)nc3)c2c1	·	-33	33	18	11
N#Cc1nc(-c2ccc(OCc3ccc(Cl)cc3)cc2)oc1N1CCOCC1	4	-75	75*	-23	0
CCN(C(=O)COC(=O)c1cc(OC)ccc1Br)C1CCS(=O)(=O)C1 (stereo not given)	·	-30	30	-3	-2
Cc1cc(O)c(C(C)C)cc1N=Cc1ccc([N+](=O)[O-])cc1	·	-13	13	-12	4
COc1ccc(NC(=O)c2ccc(-c3ccc(C)c4ccccc34)o2)cc1	-3	·	·	9	11
CC1(C)CC(=O)c2c(O)cc(OCC(=O)N3CCN(c4ccc(F)cc4)CC3)cc2O1	-3	-80	80*	0	1
C[C@H]1COc2cc(N3CCOCC3)ccc2S(=O)(=O)N1	·	·	·	·	1
O=C(O)c1cc([N+](=O)[O-])cc2ccccc12	·	90*	-90	-2	-7
Cn1ccc(NC(=O)c2ccc(Cl)cc2)n1	·	2	-2	50	18
COc1ccc(-c2cn3cccnc3n2)cc1Br	17	-15	15	81*	20
CCC(=O)N1N=C(c2ccc(Cl)cc2)CC1c1ccco1 (stereo not given)	12	-10	10	·	3
O=C(Nc1ccc(N2CCCC2)c(Cl)c1)c1cccc(-c2cc3ccccc3oc2=O)c1	18	-87	87*	10	1
COc1ccc(CCNC(=O)c2nonc2N)cc1	61*	22	-22	·	9
COC(=O)C[C@H]1C[C@H]2c3cc(NC(=O)NC4CCCC4)ccc3O[C@H]2[C@@H](CO)O1	·	·	·	·	-1
SMILES	HSF1 activator	SR-BI DiI-HDL act	SR-BI DiI inh	MITF TRPM1 HTS	Wnt act
O=C(CNC(=O)c1ccc2c(c1)OCO2)N/N=C(Br)/C=C/c1ccccc1	66*	19	-19	-3	·
O=C(/C=C/Sc1ccccc1)c1ccccc1	117*	10	-10	-8	-16
O=C(Cn1cnc2sc(-c3ccccc3)cc2c1=O)N1CCOCC1	-9	2	-2	11	-2
C[C@@H]1CNCCN1c1ccc(N2CCS(=O)(=O)CC2)c(C#N)c1	·	·	·	·	-5
Cc1cc(Cl)ccc1-c1nc(NC(C)C)nc2ccsc12	·	·	·	·	0
Cc1ccccc1C(=O)Nc1ccc(N2CCCC2)cc1	29	-57	57	?	5
CCn1c(O)c(/C=C2\C=Nc3ccccc32)sc1=O	74*	13	26	58	39*
COc1ccc(OCc2cc(-c3ccc(Cl)cc3)no2)cc1	-40	14	-14	-3	-1
